We go through 5 compounds from ChEMBL document CHEMBL1134963, “Synthesis and muscarinic M(2) subtype antagonistic activity of enantiomeric pairs of 3-demethylhimbacine (3-norhimbacine) and its C(4)-epimer” (Bioorg Med Chem Lett, 2002).

pKi: −log10 of the molar value.

Test [1] deals with T1, Muscarinic acetylcholine receptor M2 (Rattus norvegicus, UniProt P10980).
T1 sequence (P10980 whole entry): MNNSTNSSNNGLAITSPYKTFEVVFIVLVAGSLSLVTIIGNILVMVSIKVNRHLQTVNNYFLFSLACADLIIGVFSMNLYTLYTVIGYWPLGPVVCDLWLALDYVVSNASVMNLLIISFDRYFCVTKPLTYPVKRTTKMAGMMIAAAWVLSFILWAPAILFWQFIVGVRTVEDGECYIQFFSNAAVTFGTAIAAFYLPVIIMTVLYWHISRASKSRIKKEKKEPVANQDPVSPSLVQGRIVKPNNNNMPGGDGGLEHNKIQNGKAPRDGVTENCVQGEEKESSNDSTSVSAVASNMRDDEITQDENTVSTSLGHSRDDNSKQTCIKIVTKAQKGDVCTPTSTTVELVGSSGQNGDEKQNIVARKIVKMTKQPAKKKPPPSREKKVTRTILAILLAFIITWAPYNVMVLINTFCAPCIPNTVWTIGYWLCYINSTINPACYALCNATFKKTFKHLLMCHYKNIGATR
Put plainly: The compound was tested in vitro for binding activity against M2 muscarinic receptor in homogenates of the brainstem of rat using [3H]quinuclidinyl benzilate (QNB) as radioligand. It is filed as tissue-based, Brain. In a few lines: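 Competition binding on rat brainstem homogenate with [3H]-QNB in 50 mM Tris buffer (pH 7.4) for 90 min at 25 °C. Separation is by rapid GF-B filtration with scintillation counting. 2 μM atropine defines non-specific binding. DMSO stays under 0.1%. Ki is taken from IC50 via Cheng–Prusoff using radioligand concentration and Kd.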

Test [2] concerns the target T2, Muscarinic acetylcholine receptor M1 (Rattus norvegicus, UniProt P08482).
T2 sequence (P08482 whole entry): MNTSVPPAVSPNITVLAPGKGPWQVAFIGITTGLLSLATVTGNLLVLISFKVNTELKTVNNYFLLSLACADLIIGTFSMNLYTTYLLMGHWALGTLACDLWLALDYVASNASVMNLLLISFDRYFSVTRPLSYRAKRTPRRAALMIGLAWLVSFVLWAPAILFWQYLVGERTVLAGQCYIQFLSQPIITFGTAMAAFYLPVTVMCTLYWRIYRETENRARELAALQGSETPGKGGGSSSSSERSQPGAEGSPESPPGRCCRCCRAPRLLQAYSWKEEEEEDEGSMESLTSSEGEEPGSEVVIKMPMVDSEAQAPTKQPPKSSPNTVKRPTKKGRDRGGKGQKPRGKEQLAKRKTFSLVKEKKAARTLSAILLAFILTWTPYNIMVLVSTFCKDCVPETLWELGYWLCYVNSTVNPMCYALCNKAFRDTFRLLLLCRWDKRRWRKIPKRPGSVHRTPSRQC
In words: The compound was tested in vitro for binding activity against M1 muscarinic receptor in homogenates of the cerebral cortex of rat using [3H]pirenzepine as radioligand. It is filed as tissue-based. In short, it runs like this: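 Rat cerebral cortex homogenate with [3H]-pirenzepine in 50 mM Tris buffer pH 7.4, 25 °C for 90 min. Bound ligand is separated by rapid GF-B filtration and counted by liquid scintillation. Non-specific binding is defined with 2 μM atropine. Compounds in DMSO, below 0.1% final. Ki = IC50/(1 + L/Kd) by Cheng–Prusoff.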

Broadly, the pKi is the negative decadic logarithm of the Ki, by convention in mol/L. In the case of `C[C@H]1CCC[C@H](/C=C/[C@H]2[C@H]3COC(=O)[C@H]3C[C@H]3CCCC[C@@H]32)N1C` (stereo in doubt), the pKi in test [1] is 6.10; in test [2], 6.00.

On to `C[C@H]1CCC[C@H](/C=C/[C@@H]2[C@H]3COC(=O)[C@H]3C[C@H]3CCCC[C@@H]32)N1C` (stereo in doubt), for which the “-Log Ki” value in test [1] worked out at 6.4. The same compound showed a pKi in test [2] of 6.30.

For the compound `C[C@H]1CCC[C@H](/C=C/[C@H]2[C@H]3COC(=O)[C@H]3C[C@H]3CCCC[C@@H]32)N1C` (stereo in doubt; 2), the pKi in test [1] is 8.10; in test [2], 7.40.

Take `C[C@H]1CCC[C@H](/C=C/[C@@H]2[C@H]3COC(=O)[C@H]3C[C@H]3CCCC[C@@H]32)N1C` (stereo in doubt; 3): the results for the pKi in test [1] and in test [2] were 6.40 and 6.20, respectively.

With `C[C@@H]1OC(=O)[C@H]2C[C@H]3CCCC[C@@H]3[C@@H](/C=C/[C@H]3CCC[C@H](C)N3C)[C@@H]12` [HIMBACINE], the pKi was 7.90 in test [1] and 7.10 in test [2].
